Measured values reported in article PMC9377749 (Molecular Cancer Therapeutics, 2022).
Values belong to the compound of their own block, whether it stands above or below them. Peptide text beside a SMILES is read from it. * marks the point of attachment. Doxorubicin(3'-N) = COc1cccc2c1C(=O)c1c(O)c3c(c(O)c1C2=O)C[C@@](O)(C(=O)CO)C[C@@H]3O[C@H]1C[C@H](N*)[C@H](O)[C@H](C)O1; Phosphonoacetyl = O=C(CP(=O)(O)O)*

Assays:
patients = details: cited from earlier work
[1] = Tissue distribution and pharmacokinetics in E0771 tumor-bearing mice; format: in vivo, mouse; details: for t 1/2α / C max / AUC / Cmax / t max / t 1/2β: label = analyte
Acute toxicity = format: in vivo, mouse; details: mouse, in vivo
MDA-MB-468 cells = assay: In vitro 2D cytotoxicity; format: cell-based; details: Homo sapiens, MDA-MB-468, 72 h
[2] = system: C57BL6 mice (bone marrow repopulation); assay: In vivo hematotoxicity, bone marrow transplantation from treated donors; set-up: species or system mouse; details: for survival of mice receiving BM from treated donors: day 41 post-transplantation, donors 58 mg/kg/week Dox or 1,026 mg/kg/week PhAc-ALGP-Dox
Method in brief: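 Donor C57BL6 mice received the test compound (1,026 mg/kg/week) or doxorubicin (58 mg/kg/week) by intraperitoneal osmotic minipump for 7 days. Blood and bone marrow were collected 2 days later. Blood counts used a haematology analyser, and subpopulations were analysed by FACS (CTL = CD3+ CD8a+; B = CD45R+; CD4+; NK1.1+), n = 8. Bone marrow cells (1 × 10^7) were injected IV into 9.5 Gy-irradiated recipients, which were followed 41 days.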

[3] = system: human iPSCs-derived cardiomyocytes; assay: Impedance-based cardiotoxicity; format: cell-based
[4] = system: human erythroid progenitors; assay: In vitro hematotoxicity, colony growth; format: cell-based
Method in brief: (§1)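 Human erythroid and myeloid progenitors grown in MethoCult GF H84434 with continuous exposure to the test compound for 14 days. Progenitor proliferation was scored as colony growth and dose–response curves were fitted to give IC50.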

E0771 cells = assay: In vitro 2D cytotoxicity; format: cell-based; details: Mus musculus, E0771, 72 h
[5] = system: human myeloid progenitors; assay: In vitro hematotoxicity, colony growth; format: cell-based
Method in brief: as §1

H9C2 rat cardiomyocytes = assay: In vitro cardiotoxicity; format: cell-based; details: for cytotoxicity in differentiated cardiomyocytes: differentiated H9C2; for cytotoxicity in mitotic cells: mitotic H9C2, 16 hrs treatment, viability 72 hrs later
LS 174T cells = assay: In vitro 2D cytotoxicity; format: cell-based; details: Homo sapiens, LS174T, 72 h
recombinant human CD10 = recombinant human CD10 (Homo sapiens, UniProt P08473); assay: Peptidase cleavage assay; format: biochemical; details: after exposure to CD10, at 16 hours
Method in brief: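 Test compound (2 μM) in 150 mM NaCl, 50 mM Tris, 1% BSA, pH 7.5, at 37°C. Reaction started with recombinant human enzyme at equi-active levels (CD10 0.08, NLN 0.8, THOP1 0.1 μg/mL).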

mice = assay: Acute toxicity; format: in vivo, mouse; details: from LD50
[6] = MTD determination, weekly dosing; format: in vivo, mouse; details: mouse, in vivo
Method in brief: (§2)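 Female nu/nu NMRI mice, 6–8 weeks old, carried subcutaneous MDA-MB-468 xenografts (5 × 10^6 cells in PBS:Matrigel 1:1, right posterior flank). Healthy mice served alongside. Test compound was given weekly at 103, 206 or 309 mg/kg. Body weight, survival and tumor volume were monitored periodically during and after treatment, n = 5, mean ± SD.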

[7] = system: MDA-MB-468 tumor bearing mice; assay: MTD determination, weekly dosing; format: in vivo, mouse
Method in brief: as §2

[8] = Tissue imaging by MALDI-FTICR MSI in E0771 tumor-bearing mice; format: in vivo, mouse; details: 849.5 mg/kg IV
Method in brief: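 Female C57BL6 mice carried orthotopic E0771 tumors (1 × 10^6 cells in PBS injected into the mammary fat pad). Test compound was given IV at 849.5 mg/kg (reference doxorubicin 23 mg/kg). Whole-body and tumor sections were taken at 15 min, 24 h and 48 h and imaged by MALDI-FTICR MSI for free doxorubicin and metabolites, with H&E overlay.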

[9] = Plasma pharmacokinetics after IV administration in healthy mice; format: in vivo, mouse
Method in brief: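 Healthy mice (n = 5 per group) received a single IV dose of test compound at 849.5 mg/kg. A second set received equimolar doses: test compound 23.6 mg/kg versus doxorubicin 13.3 mg/kg. Plasma levels of prodrug, peptide-doxorubicin intermediates and free doxorubicin were followed over time and t1/2 was determined.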

[10] = heart, IV Doxorubicin 92 μmol/kg
[11] = kidney, IV Doxorubicin 92 μmol/kg
[12] = liver, IV Doxorubicin 92 μmol/kg
[13] = plasma, IV Doxorubicin 92 μmol/kg
[14] = heart, IV PhAc-ALGP-Dox 92 μmol/kg
[15] = kidney, IV PhAc-ALGP-Dox 92 μmol/kg
[16] = liver, IV PhAc-ALGP-Dox 92 μmol/kg
[17] = plasma, IV PhAc-ALGP-Dox 92 μmol/kg
[18] = tumor, IV Doxorubicin 92 μmol/kg
[19] = tumor, IV PhAc-ALGP-Dox 92 μmol/kg

recombinant human CD10, sequence (P08473 whole entry): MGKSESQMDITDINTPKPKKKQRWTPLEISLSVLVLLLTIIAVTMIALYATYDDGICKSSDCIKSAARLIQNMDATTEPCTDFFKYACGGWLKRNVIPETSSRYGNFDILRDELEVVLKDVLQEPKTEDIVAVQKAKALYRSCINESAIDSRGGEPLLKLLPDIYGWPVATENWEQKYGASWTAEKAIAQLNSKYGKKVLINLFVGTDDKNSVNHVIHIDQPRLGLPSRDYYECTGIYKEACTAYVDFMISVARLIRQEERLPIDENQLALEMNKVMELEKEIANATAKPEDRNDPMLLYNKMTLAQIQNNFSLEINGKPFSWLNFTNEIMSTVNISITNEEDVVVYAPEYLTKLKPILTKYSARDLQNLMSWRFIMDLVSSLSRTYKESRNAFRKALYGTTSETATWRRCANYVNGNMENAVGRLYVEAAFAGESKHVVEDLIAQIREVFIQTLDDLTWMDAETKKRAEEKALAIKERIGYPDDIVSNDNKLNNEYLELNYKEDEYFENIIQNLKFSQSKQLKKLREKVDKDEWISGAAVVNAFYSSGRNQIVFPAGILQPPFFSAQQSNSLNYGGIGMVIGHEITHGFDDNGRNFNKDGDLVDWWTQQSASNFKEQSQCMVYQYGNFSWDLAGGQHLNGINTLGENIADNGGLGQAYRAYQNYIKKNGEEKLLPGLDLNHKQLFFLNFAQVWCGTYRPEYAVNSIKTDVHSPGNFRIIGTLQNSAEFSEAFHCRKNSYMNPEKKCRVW

SMILES: COc1cccc2c1C(=O)c1c(O)c3c(c(O)c1C2=O)C[C@@](O)(C(=O)CO)C[C@@H]3O[C@H]1C[C@H](NC(=O)[C@H](CC(C)C)NC(=O)[C@H](C)NC(=O)[C@H](CC(C)C)NC(=O)CCNC(=O)CCC(=O)O)[C@H](O)[C@H](C)O1 [DTS-201, reference compound]
- tolerated dose relative to the standard dose of Dox (patients): 3.75 fold
- well tolerated dose in patients (patients; clinical trial): up to 400 mg/m^2
- t 1/2α ([1]; heart, IV DTS-201 92 μmol/kg): 0.2
- t 1/2α ([1]; kidney, IV DTS-201 92 μmol/kg): 0.4
- t 1/2α ([1]; liver, IV DTS-201 92 μmol/kg): 0.6
- t 1/2α ([1]; plasma, IV DTS-201 92 μmol/kg): 0.25
- t 1/2α ([1]; tumor, IV DTS-201 92 μmol/kg): 0.4

SMILES: COc1cccc2c1C(=O)c1c(O)c3c(c(O)c1C2=O)C[C@@](O)(C(=O)CO)C[C@@H]3O[C@H]1C[C@H](N)[C@H](O)[C@H](C)O1 [Dox, Doxorubicin, reference compound]
- LD50 (Acute toxicity): 17 mg/kg
- IC50 (MDA-MB-468 cells): 110 nM
- survival of mice receiving BM from treated donors [2]: 30%
- cardiotoxicity (cellular impedance) ([3]; by 72 hours): 100%
- IC50 [4]: 20 nM
- IC50 (E0771 cells): 20 nM
- t 1/2α [1, 10]: 5.6
- t 1/2α [1, 11]: 2.7
- t 1/2α [1, 12]: 2.1
- concentration at 72 hours ([1]; mouse, tumor, intravenous, 53.4 mg/kg): 7300 nM
- t 1/2α [1, 13]: 0.2
- IC50 [5]: 10 nM
- cytotoxicity in differentiated cardiomyocytes (H9C2 rat cardiomyocytes): nanomolar potency
- cytotoxicity in mitotic cells (H9C2 rat cardiomyocytes): nanomolar potency
- IC50 (LS 174T cells): 20 nM

- C max ([1]; heart, IV DTS-201 92 μmol/kg): <LoQ
- AUC [1, 10]: 54
- Cmax [1, 10]: 860 nM
- t 1/2α [1, 10]: 47
- t max [1, 10]: 240
- C max [1, 14]: <LoQ
- AUC ([1]; kidney, IV DTS-201 92 μmol/kg): 49.7
- Cmax ([1]; kidney, IV DTS-201 92 μmol/kg): 1480 nM
- t 1/2β ([1]; kidney, IV DTS-201 92 μmol/kg): 27.1
- t max ([1]; kidney, IV DTS-201 92 μmol/kg): 240
- AUC [1, 11]: 168
- Cmax [1, 11]: 6800 nM
- t 1/2α [1, 11]: 2.5
- t 1/2β [1, 11]: 49
- t max [1, 11]: 30
- AUC [1, 15]: 20.8
- Cmax [1, 15]: 1960 nM
- t 1/2α [1, 15]: 1
- t 1/2β [1, 15]: 19.7
- t max [1, 15]: 30
- AUC ([1]; liver, IV DTS-201 92 μmol/kg): 30.8
- Cmax ([1]; liver, IV DTS-201 92 μmol/kg): 670 nM
- t 1/2β ([1]; liver, IV DTS-201 92 μmol/kg): 33.4
- t max ([1]; liver, IV DTS-201 92 μmol/kg): 120
- AUC [1, 12]: 104
- Cmax [1, 12]: 6000 nM
- t 1/2α [1, 12]: 2.2
- t 1/2β [1, 12]: 33.3
- AUC [1, 16]: 10.6
- Cmax [1, 16]: 440 nM
- t 1/2β [1, 16]: 21.7
- t max [1, 16]: 240
- C max ([1]; plasma, IV DTS-201 92 μmol/kg): <LoQ
- C max [1, 13]: <LoQ
- C max [1, 17]: <LoQ
- C max ([1]; tumor, IV DTS-201 92 μmol/kg): <LoQ
- AUC [1, 18]: 8
- Cmax [1, 18]: 120 nM
- t max [1, 18]: 2,880
- C max [1, 19]: <LoQ
SMILES: COc1cccc2c1C(=O)c1c(O)c3c(c(O)c1C2=O)C[C@@](O)([C@@H](O)CO)C[C@@H]3O[C@H]1C[C@H](N)[C@H](O)[C@H](C)O1 [DoxOL, Doxorubicinol]

SMILES: COc1cccc2c1C(=O)c1c(O)c3c(c(O)c1C2=O)C[C@@](O)(C(=O)CO)C[C@@H]3O[C@H]1C[C@H](NC(=O)[C@@H]2CCCN2C(=O)CN)[C@H](O)[C@H](C)O1 [GP-Dox]
- t 1/2α [1, 14]: 0.3
- t 1/2α [1, 15]: 0.2
- t 1/2α [1, 16]: 1.4
- t 1/2α [1, 17]: 0.2
- t 1/2α [1, 19]: 0.5

- amount of LGP-Dox detected from PhAc-ALGP-Dox (recombinant human CD10): 2.65%
SMILES: COc1cccc2c1C(=O)c1c(O)c3c(c(O)c1C2=O)C[C@@](O)(C(=O)CO)C[C@@H]3O[C@H]1C[C@H](NC(=O)[C@@H]2CCCN2C(=O)CNC(=O)[C@@H](N)CC(C)C)[C@H](O)[C@H](C)O1 [LGP-Dox]
- t 1/2α [1, 15]: 0.1
- t 1/2α [1, 17]: 0.15

SMILES: COc1cccc2c1C(=O)c1c(O)c3c(c(O)c1C2=O)C[C@@](O)(C(=O)CO)C[C@@H]3O[C@H]1C[C@H](NC(=O)[C@@H]2CCCN2C(=O)CNC(=O)[C@H](CC(C)C)NC(=O)[C@H](C)NC(=O)CP(=O)(O)O)[C@H](O)[C@H](C)O1 [PhAc-ALGP-Dox] (Phosphonoacetyl-ALGP-{Doxorubicin(3'-N)})
- LD50 (Acute toxicity): 780 mg/kg
- times more payload that can be administered than Dox (mice): 27 times
- MTD at 672 h [6]: 154 mg/kg
- highest tolerated dose as Dox equivalent ([7]; every weeks × 4): 87 mg/kg Dox equivalent
- higher tolerability compared with the parental drug ([7]; in vivo): 10 fold
- body weight loss ([7]; tumor bearing mice, four cycles of 206 mg/kg weekly, mild but reversible): 15%
- time for which presence of free Dox in tumor remained stable [8]: ≥ 48 h
- increase of exposure to free Dox compared with administration of Dox (13.3 mg/kg) ([9]; 849.5 mg/kg PhAc-ALGP-Dox, molar concentration 36-fold higher): 1.9 fold
- free Dox lower than after Dox ([9]; equimolar doses, PhAc-ALGP-Dox 23.6 mg/kg vs Dox 13.3 mg/kg): 19 fold
- half-life ([9]; mouse, in vivo, iv, 849.5 mg/kg): 6.5 to 8.5 min
- reduction of circulating cytotoxic T lymphocytes (CTL) in donor mice ([2]; 1,026 mg/kg/week via osmotic minipumps, 7 days): 15%
- survival of mice receiving BM from treated donors [2]: 80%
- concentrations at which alterations were induced ([3]; cellular impedance, up to 72 h): > 5000 nM
- t 1/2α [1, 14]: 0.17
- greater retention of Dox in the tumor microenvironment compared with the parental drug ([1]; in vivo): 5 fold
- t 1/2α [1, 15]: 0.1
- t 1/2α [1, 16]: 0.7
- t 1/2α [1, 17]: 0.21
- free Dox exposure lower than after equimolar dosage of Dox ([1]; plasma, PhAc-ALGP-Dox 94.4 mg/kg vs Dox 53.4 mg/kg): 15 fold
- t 1/2α [1, 19]: 0.3
- intratumoral free Dox concentration lower than after equimolar Dox ([1]; tumor, PhAc-ALGP-Dox 94.4 mg/kg vs Dox 53.4 mg/kg): 2.8 fold
- cytotoxicity in differentiated cardiomyocytes (H9C2 rat cardiomyocytes): essentially resilient
- cytotoxicity in mitotic cells (H9C2 rat cardiomyocytes): considerably less affected
